Active and inactive are the calls of the source. The rule behind the calls is not given here. *1 amine or outer side, *2 acyl side, *3 side chain or, on linkers, in order; H or OH if unused. Where a SMILES comes first, the peptide text is derived from it. [ ]: non-standard residue; d: D form. X1 = O=C(CCOC[C@H]1O[C@@H](OCCCN[*:1])[C@H](O)[C@@H](O)[C@@H]1O)[*:2]
Assays:
[1] = target: Amyloid-beta precursor protein (Homo sapiens) (UniProt P05067); experiment: Inhibition of amyloid beta (1 to 42) (unknown origin) fibril formation assessed as decrease in fluorescence plateau at compound/protein ratio of 10/1 after 42 hrs by ThT fluorescence assay relative to control; conditions: concentration not given here
Chain of Amyloid-beta precursor protein (Homo sapiens) (P05067 whole entry, the tested form may be a part): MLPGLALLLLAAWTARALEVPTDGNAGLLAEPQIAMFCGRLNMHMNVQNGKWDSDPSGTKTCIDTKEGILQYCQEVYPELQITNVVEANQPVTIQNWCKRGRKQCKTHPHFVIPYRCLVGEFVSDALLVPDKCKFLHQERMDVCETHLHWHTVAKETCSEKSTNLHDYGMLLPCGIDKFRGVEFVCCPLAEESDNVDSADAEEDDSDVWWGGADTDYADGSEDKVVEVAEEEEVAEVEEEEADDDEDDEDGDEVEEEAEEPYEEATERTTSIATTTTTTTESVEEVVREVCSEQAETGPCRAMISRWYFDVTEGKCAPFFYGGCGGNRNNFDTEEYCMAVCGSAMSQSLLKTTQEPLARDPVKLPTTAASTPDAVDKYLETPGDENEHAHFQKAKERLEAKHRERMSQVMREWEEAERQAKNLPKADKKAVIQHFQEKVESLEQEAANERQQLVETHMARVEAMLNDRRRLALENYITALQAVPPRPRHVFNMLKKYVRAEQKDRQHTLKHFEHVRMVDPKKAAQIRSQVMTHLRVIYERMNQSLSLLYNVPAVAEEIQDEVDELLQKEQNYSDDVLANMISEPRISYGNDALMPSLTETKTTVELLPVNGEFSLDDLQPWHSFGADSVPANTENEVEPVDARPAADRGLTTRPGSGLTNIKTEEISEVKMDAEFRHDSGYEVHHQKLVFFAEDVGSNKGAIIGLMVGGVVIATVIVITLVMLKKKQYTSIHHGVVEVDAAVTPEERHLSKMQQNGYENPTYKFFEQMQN
Outline: (§1)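 Aβ1-42 (1 mM in 1% ammonia, diluted in buffer) added to a final 10 μM into 40 μM ThT in 10 mM Tris-HCl, 100 mM NaCl pH 7.4, with compound at 100, 50, 10 or 1 μM (0.5% DMSO), at room temperature. Ex/em 440/485 nm read for 42 h, in duplicate or triplicate, 2–4 runs. t1/2 and plateau F expressed relative to Aβ alone.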

[2] = target: Amyloid-beta precursor protein (Homo sapiens) (UniProt P05067); experiment: Inhibition of amyloid beta (1 to 42) (unknown origin) fibril formation assessed as extension of aggregation half life at compound/protein ratio of 10/1 after 42 hrs by ThT fluorescence assay relative to control; parameters: Activity: scale not given: the % may be the effect or the level left; outline: as §1
[3] = target: Amyloid-beta precursor protein (Homo sapiens) (UniProt P05067); experiment: Inhibition of amyloid beta (1 to 42) (unknown origin) fibril formation assessed as decrease in fluorescence plateau at compound/protein ratio of 1/1 after 42 hrs by ThT fluorescence assay relative to control; outline: as §1
[4] = target: Amyloid-beta precursor protein (Homo sapiens) (UniProt P05067); experiment: Inhibition of amyloid beta (1 to 42) (unknown origin) fibril formation assessed as extension of aggregation half life at compound/protein ratio of 1/1 after 42 hrs by ThT fluorescence assay relative to control; parameters: Activity: scale not given: the % may be the effect or the level left; outline: as §1
[5] = target: Amyloid-beta precursor protein (Homo sapiens) (UniProt P05067); experiment: Inhibition of amyloid beta (1 to 42) (unknown origin) oligomerization assessed as remaining monomer level at compound/protein ratio of 1/1 after 12 hrs by capillary electrophoresis (reference value: 19%)
Outline: (§2)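 Aβ1-42 pretreated in 0.16% NH4OH, lyophilized, then reconstituted at 100 μM in 20 mM phosphate pH 7.4 with 2.5% DMSO, compound/peptide 1/1. Species separated in fused silica capillary (50 μm ID) with 80 mM phosphate pH 7.4 background electrolyte, −20 kV, 25 °C. UV detection at 190 nm; profiles taken at 0 and 12 h.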

[6] = target: Amyloid-beta precursor protein (Homo sapiens) (UniProt P05067); experiment: Inhibition of amyloid beta (1 to 42) (unknown origin) fibril formation assessed as decrease in fluorescence plateau at compound/protein ratio of 0.1/1 after 42 hrs by ThT fluorescence assay relative to control; conditions: concentration not given here; outline: as §1
[7] = target: Amyloid-beta precursor protein (Homo sapiens) (UniProt P05067); experiment: Inhibition of amyloid beta (1 to 42) (unknown origin) oligomerization assessed as formation of larger than dodecamers at compound/protein ratio of 1/1 at 12 hrs by capillary electrophoresis; outline: as §2
[8] = target: Amyloid-beta precursor protein (Homo sapiens) (UniProt P05067); experiment: Binding affinity to synthetic 15N,13C-labelled recombinant amyloid beta (1 to 42) (unknown origin) assessed as negative nuclear overhauser effect at 0.4 mM after 2.5 weeks by 2D NOESY method
Outline: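 2D NOESY at 5 °C with 0.2 s mixing time. Synthetic Aβ1-42 in 50 mM sodium phosphate pH 7.4 with 10% D2O, ligand at 0.4 mM, recorded at 500 MHz.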

[9] = target: Amyloid-beta precursor protein (Homo sapiens) (UniProt P05067); experiment: Binding affinity to synthetic 15N,13C-labelled recombinant amyloid beta (1 to 42) (unknown origin) at 0.4 mM after 2.5 weeks by saturation transfer difference method
Outline: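 1D 1H STD at 5 °C in 50 mM sodium phosphate pH 7.4 with 10% D2O. Cascade of 50 ms Gaussian pulses (B1 0.1 kHz, 3 s total) applied alternately on-resonance at −0.7 ppm and off-resonance at +30 ppm. 320 scans (50 min). Ligand at 0.4 mM.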

[10] = target: Amyloid-beta precursor protein (Homo sapiens) (UniProt P05067); experiment: Inhibition of amyloid beta (1 to 42) (unknown origin) fibril formation assessed as extension of aggregation half life at compound/protein ratio of 0.1/1 after 42 hrs by ThT fluorescence assay relative to control; parameters: Activity: scale not given: the % may be the effect or the level left; outline: as §1
[11] = target: Amyloid-beta precursor protein (Homo sapiens) (UniProt P05067); experiment: Binding affinity to synthetic 15N,13C-labelled recombinant amyloid beta (1 to 42) (unknown origin) assessed as negative nuclear overhauser effect at 0.4 mM after 2.5 weeks by 1D 1H water LOGSY method
Outline: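 WaterLOGSY at 5 °C in 50 mM sodium phosphate pH 7.4 with 10% D2O, synthetic Aβ1-42. Ligand at 0.4 mM. Selective water inversion with a 20 ms Gaussian pulse, 0.5 s mixing, 2 s recycle delay, 1200 scans (about 1 h), 500 MHz cryoprobe.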

[12] = target: Amyloid-beta precursor protein (Homo sapiens) (UniProt P05067); experiment: Binding affinity to amyloid beta (1 to 42) (unknown origin) by SPR analysis
Outline: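 Aβ1-42 (0.05 μM in 10 mM sodium acetate pH 4.6) amine-coupled to an EDC/NHS-activated gold chip, then rinsed with 0.1% NH4OH to leave mainly monomer. Analytes in 150 mM PBS with 2% DMSO were injected at 12.5–200 μM for 1 min at 80 μL/min. DMSO solvent correction applied and the ethanolamine-blocked blank channel subtracted. Regeneration with 0.1% NH4OH.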

Plasma = experiment: Metabolic stability in 10% human plasma assessed as drug degradation at 1 uM after 24 hrs by HPLC analysis; format: ADME, cell-free
Outline: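 Compounds taken from 40 μM DMSO stock to 1 μM in 10% human plasma/90% sterile PBS, held 24 h at 37 °C. Analysed by C18 HPLC with a 0–80% gradient (A: 0.1% TFA in water; B: 0.05% TFA in acetonitrile).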

SH-SY5Y [13] = experiment: Neuroprotective activity against amyloid beta (1 to 42)-induced membrane damage in human SH-SY5Y cells at 0.1 to 5 uM after 24 hrs by LDH assay; format: functional, cell-based
Outline: (§3)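 Aβ1-42 at 50 μM in sterile PBS pre-incubated 24 h at room temperature with 1, 5, 10 or 50 μM compound, then diluted 1:10 (5 μM Aβ final) onto SH-SY5Y cells. Cells seeded at 20 000/well in low-serum Optimem, 37 °C, 5% CO2, 24 h. Exposure a further 24 h in quadruplicate. MTS viability or LDH release read; assays repeated twice.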

SH-SY5Y [14] = experiment: Neuroprotective activity against amyloid beta (1 to 42)-induced toxicity in human SH-SY5Y cells assessed as cell viability at 0.25 to 5 uM after 24 hrs by MTS assay; format: functional, cell-based; outline: as §3

| inhibition [1] | Activity [2] | inhibition [3] | Activity [4] | inhibition [2] | inhibition ([3]; concentration not given here) | Activity [5] | inhibition [6] | inhibition [7] | Activity [9] | Activity [10] | Activity [11] | Activity [12] | Stability (Plasma) | inhibition [4] | Structure (SMILES) | Activity [8] | Activity (SH-SY5Y [13]) | Activity (SH-SY5Y [14]) |
| --- | --- | --- | --- | --- | --- | --- | --- | --- | --- | --- | --- | --- | --- | --- | --- | --- | --- | --- |
| 41% | 379% | inactive | 138% | – | – | – | – | – | – | – | – | – | – | – | COc1ccc(NC(C)=O)cc1C(=O)NNC(=O)[C@@H](NC(=O)CCOC[C@H]1OC(OCCCNC(=O)[C@@H](NC(=O)[C@H](C)NC(=O)OC(C)(C)C)C(C)C)[C@H](O)[C@@H](O)[C@@H]1O)C(C)C (stereo partly drawn) | – | – | – |
| 84% | – | – | 154% | Active | 26% | – | – | – | – | – | – | – | – | – | COc1ccc(NC(C)=O)cc1C(=O)NNC(=O)[C@H](CCCCN)NC(=O)CCOC[C@H]1OC(OCCCNC(=O)[C@@H](NC(=O)[C@H](C)NC(=O)OC(C)(C)C)C(C)C)[C@H](O)[C@@H](O)[C@@H]1O (stereo partly drawn) | – | – | – |
| 90% | – | – | 165% | Active | 34% | 52% | 16% | Active | Active | 129% | Active | Dose-dependent effect | – | – | COc1ccc(NC(C)=O)cc1C(=O)NNC(=O)[C@H](CCCCN)NC(=O)CCOC[C@H]1O[C@@H](OCCCNC(=O)[C@@H](NC(=O)[C@H](C)N)C(C)C)[C@H](O)[C@@H](O)[C@@H]1O | Active | – | – |
| 56% | 280% | inactive | – | – | – | – | – | – | – | – | – | Dose-dependent effect | Unstable | inactive | COC(=O)[C@H](CC(C)C)NC(=O)[C@@H](NC(=O)CCOC[C@H]1O[C@@H](OCCCNC(=O)[C@@H](NC(=O)[C@H](C)N)C(C)C)[C@H](O)[C@@H](O)[C@@H]1O)C(C)C (H-AV[X1]VL-OMe) | – | Active | Active |

Reference: ChEMBL document CHEMBL3792330, “Designed Glycopeptidomimetics Disrupt Protein-Protein Interactions Mediating Amyloid β-Peptide Aggregation and Restore Neuroblastoma Cell Viability” (J Med Chem, 2016)
